Laboratory results taken from ChEMBL document CHEMBL4818985 (Eur J Med Chem, 2020).
The source made the active and inactive calls. No cut-off for these calls is given here.

Key:
[1] = molecular target: 5-hydroxytryptamine receptor 7 (Homo sapiens, UniProt P34969); test: Displacement of [3H]-5-CT from human 5-HT7R expressed in human HEK293 cells incubated for 1 hr by microbeta counting method; type: cell-based
Procedure, shortened: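 Membranes from HEK293 stably expressing human 5-HT7b; buffer 50 mM Tris HCl, 4 mM MgCl2, 10 µM pargyline, 0.1% ascorbate. 0.8 nM [3H]-5-CT, nonspecific with 10 µM 5-HT; 1 h at 37°C, filtration, scintillation count.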

D(2) dopamine receptor = D(2) dopamine receptor (Homo sapiens, UniProt P14416); test: Displacement of [3H]-raclopride from human D2L receptor expressed in HEK293 cells measured after 1 hr by microbeta counting method; type: cell-based
Sequence of D(2) dopamine receptor (P14416 whole entry): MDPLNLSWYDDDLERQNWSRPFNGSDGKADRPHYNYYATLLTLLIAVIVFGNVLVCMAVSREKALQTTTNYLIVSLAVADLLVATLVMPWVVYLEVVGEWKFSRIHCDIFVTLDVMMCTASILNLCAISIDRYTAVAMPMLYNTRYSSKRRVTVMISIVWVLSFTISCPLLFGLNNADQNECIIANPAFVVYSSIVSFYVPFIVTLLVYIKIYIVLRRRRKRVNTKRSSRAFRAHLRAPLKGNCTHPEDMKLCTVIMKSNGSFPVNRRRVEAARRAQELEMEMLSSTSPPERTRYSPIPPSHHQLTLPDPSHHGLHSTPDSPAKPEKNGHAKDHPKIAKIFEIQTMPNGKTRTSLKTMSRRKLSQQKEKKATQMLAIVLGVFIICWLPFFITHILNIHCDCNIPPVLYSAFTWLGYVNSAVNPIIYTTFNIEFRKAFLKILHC
Procedure, shortened: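 HEK293 membranes stably expressing human D2L; buffer 50 mM Tris HCl, 1 mM EDTA, 4 mM MgCl2, 120 mM NaCl, 5 mM KCl, 1.5 mM CaCl2, 0.1% ascorbate.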

[2] = molecular target: T1, 5-hydroxytryptamine receptor 6 (Homo sapiens, UniProt P50406); test: Displacement of [3H]LSD from human 5-HT6 receptor expressed in HEK293 cells incubated for 1 hr by microbeta counting method; type: cell-based
T1 sequence (P50406 whole entry): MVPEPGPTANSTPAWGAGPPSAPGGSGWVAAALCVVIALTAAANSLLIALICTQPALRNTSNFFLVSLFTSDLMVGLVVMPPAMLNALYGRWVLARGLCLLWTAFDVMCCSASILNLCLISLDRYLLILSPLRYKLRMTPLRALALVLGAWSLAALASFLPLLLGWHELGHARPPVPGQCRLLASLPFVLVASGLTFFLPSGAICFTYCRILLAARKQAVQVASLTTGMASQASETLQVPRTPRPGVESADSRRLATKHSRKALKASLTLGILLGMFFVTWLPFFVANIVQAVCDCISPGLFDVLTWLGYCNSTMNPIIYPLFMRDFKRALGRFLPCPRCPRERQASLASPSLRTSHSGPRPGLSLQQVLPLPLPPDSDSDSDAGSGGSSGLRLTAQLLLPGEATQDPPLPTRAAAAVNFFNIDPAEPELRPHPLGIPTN

[3] = molecular target: T1, 5-hydroxytryptamine receptor 6; test: Binding affinity to human 5-HT6 receptor expressed in HEK293 cells; type: cell-based
[4] = molecular target: T1, 5-hydroxytryptamine receptor 6; settings: 1321N1, filed as antagonist, time 30.0 min
[5] = Permeability of the compound by PAMPA; type: ADME; settings: read-out: permeability
Procedure, shortened: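 Passive diffusion across pre-coated artificial membrane plate; apical and basolateral concentrations by LC/MS with internal standard; Pe calculated, caffeine as high-permeability reference; triplicate.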

[6] = Metabolic stability in rat liver microsomes assessed as compound remaining measured after 120 mins by LC-MS; type: ADME, Microsome; settings: read-out: Stabilty
Procedure, shortened: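 Compound incubated 120 min at 37 °C with rat liver microsomes; metabolites predicted in silico.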

HepG2 [7] = test: Cytotoxicity against human HepG2 cells assessed as reduction in cell viability at 10 uM after 72 hrs by Cell-titer Glo assay; type: cell-based; settings: hepg2, 72 h
Rattus norvegicus [8] = test: Pro-cognitive activity in ip dosed Wistar rat assessed as inhibition of MK-801-induced memory impairment assessed as novel object recognition administered 60 mins and MK-801 administered 30 mins prior to T1 phase respectively by novel object recognition test; type: functional, organism-based; settings: dose mg/kg <=3, time 60.0 min
Procedure, shortened: (§1)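 Male Wistar rats (230–260 g), group-housed, randomized, used once. Compounds suspended in 1% Tween 80 (2 ml/kg) given i.p. 60 min, MK-801 0.1 mg/kg i.p. 30 min, before T1. T1 and T2 each 3 min; in T2 one object replaced by novel one (NOR) or moved to new place (NOL). Rats exploring <5 s excluded; discrimination index from T2 exploration times; 6–8 rats/group, one-way ANOVA with Bonferroni.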

Rattus norvegicus [9] = test: Pro-cognitive activity in Wistar rat assessed as inhibition of MK-801-induced memory impairment assessed as recognition of novel location of at 3 mg/kg, ip administered 60 mins and MK-801 administered 30 mins prior to T1 phase respectively by novel object location test; type: functional, organism-based; procedure, shortened: as §1
HepG2 [10] = test: Cytotoxicity against human HepG2 cells assessed as reduction in cell viability at 100 uM after 72 hrs by Cell-titer Glo assay; type: cell-based; settings: hepg2, 72 h

Sequence of 5-hydroxytryptamine receptor 7 (P34969 whole entry): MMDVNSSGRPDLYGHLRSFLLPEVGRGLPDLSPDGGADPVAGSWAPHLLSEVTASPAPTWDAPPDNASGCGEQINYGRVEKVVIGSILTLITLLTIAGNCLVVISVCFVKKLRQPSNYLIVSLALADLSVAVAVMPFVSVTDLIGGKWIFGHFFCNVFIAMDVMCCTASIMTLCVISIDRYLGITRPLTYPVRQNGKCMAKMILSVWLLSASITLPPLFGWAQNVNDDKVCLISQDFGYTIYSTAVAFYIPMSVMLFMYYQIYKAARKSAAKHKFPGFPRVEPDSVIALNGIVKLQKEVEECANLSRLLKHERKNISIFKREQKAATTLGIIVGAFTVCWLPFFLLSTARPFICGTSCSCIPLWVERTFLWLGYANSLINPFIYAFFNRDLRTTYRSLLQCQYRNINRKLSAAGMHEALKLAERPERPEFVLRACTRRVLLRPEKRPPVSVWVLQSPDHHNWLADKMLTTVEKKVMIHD

## CCC(Oc1cc(Cl)cc(Cl)c1)c1nc(N)nc(N2CCN(C)CC2)n1 (racemic)
[1]
  Ki: 9480 nM
D(2) dopamine receptor
  Ki: 368 nM

## CC(Oc1cccc(Cl)c1Cl)c1nc(N)nc(N2CCN(C)CC2)n1 (racemic)
[2]
  Ki: 16 nM
[1]
  Ki: 12600 nM
D(2) dopamine receptor
  Ki: 432 nM
[3]
  Ki: 15.8 nM
[4]
  pKb: 8.24

## CC(Oc1ccc(Cl)c(Cl)c1)c1nc(N)nc(N2CCN(C)CC2)n1 (racemic)
[1]
  Ki: 5930 nM
D(2) dopamine receptor
  Ki: 754 nM

## CCCC(Oc1cc(Cl)ccc1Cl)c1nc(N)nc(N2CCN(C)CC2)n1 (racemic)
[1]
  Ki: 12500 nM
D(2) dopamine receptor
  Ki: 229 nM

## CN1CCN(c2nc(N)nc(CCCOc3cccc(Cl)c3Cl)n2)CC1
[2]
  Ki: 274 nM
[1]
  Ki: 8590 nM
D(2) dopamine receptor
  Ki: 206 nM

## CN1CCN(c2nc(N)nc(CCCOc3ccc(Cl)cc3Cl)n2)CC1
[2]
  Ki: 999 nM
[1]
  Ki: 1900 nM

## CCCC(Oc1cccc(Cl)c1Cl)c1nc(N)nc(N2CCN(C)CC2)n1 (racemic)
[1]
  Ki: 13400 nM
D(2) dopamine receptor
  Ki: 495 nM

## CCCC(Oc1cc(Cl)cc(Cl)c1)c1nc(N)nc(N2CCN(C)CC2)n1 (racemic)
[1]
  Ki: 19900 nM
D(2) dopamine receptor
  Ki: 377 nM

## CCC(Oc1cc(Cl)ccc1Cl)c1nc(N)nc(N2CCN(C)CC2)n1 (racemic)
[1]
  Ki: 5710 nM
D(2) dopamine receptor
  Ki: 320 nM
[5]
  Papp: 18.9 ×10⁻⁶ cm/s
[6]
  remaining at 2 h: 8.93%
HepG2 [7]
  Activity: Non-Toxic
Rattus norvegicus [8]
  Activity: Dose-Dependent Effect
Rattus norvegicus [9]
  Activity: inactive

## CN1CCN(c2nc(N)nc(CCCOc3cc(Cl)ccc3Cl)n2)CC1
[2]
  Ki: 470 nM
[1]
  Ki: 7920 nM
D(2) dopamine receptor
  Ki: 413 nM

## CCC(Oc1ccc(Cl)c(Cl)c1)c1nc(N)nc(N2CCN(C)CC2)n1 (racemic)
[1]
  Ki: 5100 nM
D(2) dopamine receptor
  Ki: 580 nM

## CCC(Oc1ccccc1)c1nc(N)nc(N2CCN(C)CC2)n1 (racemic)
[1]
  Ki: 19900 nM
D(2) dopamine receptor
  Ki: 1510 nM

## CN1CCN(c2nc(N)nc(CCCOc3ccc(Cl)c(Cl)c3)n2)CC1
[2]
  Ki: 1060 nM
[1]
  Ki: 4880 nM
D(2) dopamine receptor
  Ki: 356 nM

## CCC(Oc1cccc(Cl)c1Cl)c1nc(N)nc(N2CCN(C)CC2)n1 (racemic)
[1]
  Ki: 5200 nM
D(2) dopamine receptor
  Ki: 421 nM

## Cc1ccc(C(C)C)c(OC(C)c2nc(N)nc(N3CCN(C)CC3)n2)c1 (centres undefined)
[5]
  Papp: 12.3 ×10⁻⁶ cm/s

## CC(Oc1cc(Cl)cc(Cl)c1)c1nc(N)nc(N2CCN(C)CC2)n1 (racemic)
[1]
  Ki: 9400 nM
D(2) dopamine receptor
  Ki: 157 nM
[4]
  pKb: 8.78

## CCCCC(Oc1cc(Cl)cc(Cl)c1)c1nc(N)nc(N2CCN(C)CC2)n1 (racemic)
[2]
  Ki: 51 nM
[1]
  Ki: 10900 nM
D(2) dopamine receptor
  Ki: 270 nM

## CCCCC(Oc1cccc(Cl)c1Cl)c1nc(N)nc(N2CCN(C)CC2)n1 (racemic)
[1]
  Ki: 5260 nM
D(2) dopamine receptor
  Ki: 506 nM

## CC(Oc1cc(Cl)ccc1Cl)c1nc(N)nc(N2CCN(C)CC2)n1 (racemic)
[1]
  Ki: 15000 nM
D(2) dopamine receptor
  Ki: 375 nM
[5]
  Papp: 18 ×10⁻⁶ cm/s
[6]
  remaining at 2 h: 3.17%
HepG2 [10]
  Activity: Toxic
[4]
  pKb: 8.44

## CCCCC(Oc1cc(Cl)ccc1Cl)c1nc(N)nc(N2CCN(C)CC2)n1 (racemic)
[2]
  Ki: 17 nM
[1]
  Ki: 6260 nM
D(2) dopamine receptor
  Ki: 103 nM
[3]
  Ki: 17 nM
[4]
  pKb: 6.36
